NR2E3 ag-1 – inhibitors of NR2E3-RetCOR corepressor binding, primary screen, NR2E3 agonist project, biochemical, TR-FRET, GST-NR2E3, biotin-RetCOR. Photoreceptor-specific nuclear receptor (Homo sapiens), Q9Y5X4. 1536-well. inhibition of corepressor binding, % at 4.78 µM. hit rate 0.12% among 320,000;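 active = percent inhibition above the cutoff of mean plus 3 SD of all tested compounds, set per screening campaign, cut at about 20% in these data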;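 note: 0% = DMSO wells and 100% = biotin wells as full block of FRET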
Target sequence (Q9Y5X4 whole entry, looked up): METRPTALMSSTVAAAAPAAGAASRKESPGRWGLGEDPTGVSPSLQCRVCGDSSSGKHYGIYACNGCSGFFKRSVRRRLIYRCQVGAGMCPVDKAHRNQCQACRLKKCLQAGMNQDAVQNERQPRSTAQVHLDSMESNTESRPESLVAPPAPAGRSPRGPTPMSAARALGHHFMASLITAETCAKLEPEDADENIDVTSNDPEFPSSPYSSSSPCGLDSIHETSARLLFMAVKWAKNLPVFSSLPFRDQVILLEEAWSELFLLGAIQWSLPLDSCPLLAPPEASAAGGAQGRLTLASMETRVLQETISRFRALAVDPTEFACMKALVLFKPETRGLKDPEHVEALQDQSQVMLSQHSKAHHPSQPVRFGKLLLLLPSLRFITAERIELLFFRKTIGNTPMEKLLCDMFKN
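System: GST-tagged NR2E3 plus biotinylated RetCOR corepressor; Amount: 1.35 nM GST-tagged NR2E3 final; Dosing: single nominal compound dose of 4.8 µM; Schedule: 5 h incubation at 4 °C; Technique: TR-FRET with europium anti-GST and streptavidin-D2, 340 nm excitation; Controls: biotin wells as high control, 0.6% DMSO wells as low control.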
GalR3 antagonist – GalR3 antagonists in HEK293 cells, primary screen, cell-based, fluorescence readout. hit rate 0.44% among 360,000. HEK293 GalR3-CNG cAMP membrane potential fluorescence; galR3 body fused to GalR1 C-terminus. AID 651719, 2012. Galanin receptor type 3 (Homo sapiens), O60755. inhibition, % at 3 µM;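 active = inhibition above the screen-wide average plus 3 SD, cut at about 13% in these data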;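 note: forskolin and galanin both at EC90 stimulate the cells; cAMP rise reported by CNG channel membrane potential dye signal; 0% = forskolin plus galanin with DMSO and 100% = forskolin alone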
Target sequence (O60755 1-299 limits assumed): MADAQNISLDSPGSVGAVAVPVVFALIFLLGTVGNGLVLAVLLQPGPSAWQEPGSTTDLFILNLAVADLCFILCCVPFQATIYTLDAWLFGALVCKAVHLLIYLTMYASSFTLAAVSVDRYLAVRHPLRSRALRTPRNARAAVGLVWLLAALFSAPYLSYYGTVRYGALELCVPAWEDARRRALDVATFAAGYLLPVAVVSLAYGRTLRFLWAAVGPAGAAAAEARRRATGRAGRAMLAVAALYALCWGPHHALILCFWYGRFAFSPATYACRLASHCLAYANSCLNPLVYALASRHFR
COUP-TFII inh – NR2F2 transcriptional activity inhibitors, primary screen, cell-based, luciferase reporter, HEK293T, luminescence; HEK293T NGFI-A luciferase reporter; inhibition, % at 8.6 µM; hit rate 0.7% among 370,000; AID 686940, 2013;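 active = inhibition above a per-plate cutoff, mean inhibition of test wells between control levels plus 3 SD, cut at about 38% in these data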;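 note: cells cotransfected with COUP-TFII expression vector driving the NGFI-A reporter; 0% = median of COUP-TF2 test wells and 100% = reporter-only cells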
SMARCA2 activ – SMARCA2 (BRM) function activators, primary screen, cell-based, luminescence, high throughput; MG213 cells, MMTV-luciferase reporter, dexamethasone, overnight; activation, % at 9.1 µM; hit rate 1% among 370,000; AID 652017, 2013; in the data active = activation above about 7.8%;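 note: 0% = vehicle wells and 100% = reference activator wells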
NR2E3 ag-2 – NR2E3 agonists in two-hybrid cells, primary screen, cell-based, luminescence, CHO-S, Gal4-NCOR/VP16-NR2E3; hit rate 0.35% among 360,000; luciferase; AID 602229, 2012; inhibition of corepressor binding, % at 3.98 µM;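 active = inhibition above the mean of all tested compounds plus 3 SD, cut at about 70% in these data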;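 note: 0% = DMSO with NR2E3 transfected cells and 100% = cells lacking NR2E3 construct; higher means lower luciferase signal from less NR2E3 corepressor binding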
SMARCA2 act conf – SMARCA2 (BRM) function activators, confirmation, cell-based, luminescence, triplicate | MG213 cells, MMTV-luciferase with dexamethasone, overnight; MG213 cells expressing E1A, Rb sequestered; DMSO wells 0%, reference activator 100% | AID 652260, 2013 | hit rate 30% among 3,500 | shares compounds with SMARCA2 activ | activation, % at 9.1 µM;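 active = activation above its plate's cutoff, the mean activation of tested wells plus 3 SD, cut at about 7.9% in these data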
GAL4-VP16 Luc – GAL4-VP16 luciferase reporter activation, counter-screen for SMARCA2 (BRM) activator project, cell-based, pG5luc, luminescence, high throughput | hit rate 41% among 3,500 | HEK293 GAL4-VP16 pG5luc reporter; scaled: DMSO wells 0%, SAHA wells 100% | activation, % at 9.1 µM | shares compounds with SMARCA2 activ;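 active = activation above the solvent-only control well mean plus 3 SD, averaged across control plates, cut at about 5.2% in these data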
Active calls of the source: *; . = no result shown. A selection: hits, their analogues and other compounds. The true share with any hit is near 2.2%.

SMILES | NR2E3 ag-1 | GalR3 antagonist | COUP-TFII inh | SMARCA2 activ | NR2E3 ag-2 | SMARCA2 act conf | GAL4-VP16 Luc
CCC[C@@H](/C=C/C(=O)OC(C)(C)C)Sc1ccccc1OC | . | . | 5.3 | -0.5 | . | . | .
O=C(NCCc1ccccc1)c1nccc2ccccc12 | 3.3 | -3.3 | -21.6 | 1.5 | -64.1 | . | .
Cc1ccc(N(C)c2nc(N)nc(N)c2N=O)cc1 | . | -7.1 | 4.9 | -5.1 | . | . | .
COc1cccc(CNS(=O)(=O)c2c(C(=O)N3CCCCCC3)c(C)n(C)c2C)c1 | -1.3 | -4.3 | 5.3 | 9.8* | -30.7 | 0.1 | -0.7
N#CCC[C@H]1CC[C@]2(CCCN(C(=O)C3CCCCC3)C2)O1 | . | . | -6.6 | 3.6 | . | . | .
Nc1nc2cc(S(=O)(=O)NC3=NCCCCC3)ccc2s1 | -3.4 | -5.0 | -1.7 | 9.8* | 0.3 | -2.4 | 0.0
O=C(/C=C/c1ccc(Br)cc1)c1ccc(NC2=NCCCS2)cc1 | -3.3 | 10.1 | 36.8 | 25.0* | -21.4 | 11.5* | 1.9
Cc1ccc(-c2c(NC(=O)Nc3ccccc3)nc3ncccn23)cc1 | . | . | -22.7 | 1.7 | . | . | .
O=C1/C(=C/c2ccco2)Cc2ccccc21 | -5.4 | -6.3 | -16.9 | 11.4* | -24.5 | 12.9* | 3.8
N/C(=N\OC(=O)c1ccco1)c1ccccc1 | -1.2 | -2.1 | -56.1 | 5.8 | -66.8 | . | .
O=C(Nc1ccc(-c2cn3c(n2)SCC3)cc1)c1ccco1 | -3.6 | -0.3 | -27.8 | 13.9* | -93.0 | 7.6 | 10.2*
O=C1C=CC(O)C2(CO)OC12 (stereo not drawn) | . | -3.5 | -9.8 | 12.3* | -31.0 | -0.9 | 4.0
C#CC[N+](C)(C)CCCCCCCC | 5.5 | -3.5 | 5.5 | -1.4 | 6.3 | . | .
C=CCn1c(=O)c2ccccc2n2c(SCc3nc4ccccc4s3)nnc12 | 0.4 | -8.6 | -20.8 | 3.1 | -130.2 | . | .
Cc1sc2ncnc(N3CCC(C(=O)NNC(=O)c4ccc(Cl)cc4)CC3)c2c1C | 0.3 | -4.1 | 23.5 | -2.6 | 11.0 | . | .
Cc1ccc(NC(=O)C2CCN(S(=O)(=O)c3ccc(C(C)(C)C)cc3)CC2)cc1S(=O)(=O)N1CCOCC1 | . | -3.4 | -3.5 | 8.4* | 12.0 | -6.8 | 0.2
Cc1ccc(C)c(NC(=O)CN(C)C(=O)c2cccc(S(=O)(=O)N3CCCC3)c2)c1 | . | 1.2 | 8.2 | 0.3 | 14.4 | . | .
COc1ccc(CCNC(=O)c2coc(=O)c(Br)c2)cc1 | 2.9 | -10.0 | -8.6 | 28.5* | . | 12.0* | 11.2*
CCOC(=O)c1sc(N/N=C/c2cccc(C)c2)nc1C | 6.7 | -6.6 | -11.6 | 0.1 | -77.8 | . | .
Cc1cccc(-c2cccc3c4c([nH]c23)[C@@H]2C[C@H](N(C)C(=O)Nc3ccccc3)[C@H]([C@H](C)O)C(=O)N2CC4)c1 | . | . | -2.3 | 9.2* | . | -4.5 | -1.0
Brc1cccc(Nc2nc(-c3cccnc3)cs2)c1 | 0.2 | -1.9 | -23.9 | 8.6* | -34.4 | 6.7 | 6.0*
CCCCCCCCN1CN2Cc3cc(F)ccc3C2CS1(=O)=O (stereo not drawn) | . | . | -2.5 | 3.5 | . | . | .
Cc1ccc(C(=O)N/N=c2\sc3ccccc3n2C)cc1 | -3.4 | -5.7 | -0.7 | -2.0 | -15.6 | . | .
CCOC(=O)c1c(C)[nH]c(C)c1S(=O)(=O)NCCc1ccc(SC)cc1 | 0.9 | -11.4 | 0.5 | 11.8* | 9.2 | -1.3 | 0.9
CC(=O)NC(Cc1ccc2c(c1)OCO2)C(=O)N1CCCN(C(C)=O)CC1 (stereo not drawn) | . | . | 0.1 | -7.9 | . | . | .
SMILES | NR2E3 ag-1 | GalR3 antagonist | COUP-TFII inh | SMARCA2 activ | NR2E3 ag-2 | SMARCA2 act conf | GAL4-VP16 Luc
O=C(c1ccc(Cl)c([N+](=O)[O-])c1)N(Cc1cccc(Cl)c1)C1CCS(=O)(=O)C1 (stereo not drawn) | -0.2 | -4.7 | -8.8 | 10.1* | -21.0 | -4.2 | 0.9
O=C(CSc1oc(-c2ccc(F)cc2)nc1S(=O)(=O)c1ccccc1)NCC1CCCO1 (stereo not drawn) | -2.3 | -3.3 | -15.0 | 8.2* | -9.3 | 0.4 | -0.9
CN(Cc1cc(=O)[nH]c2ccccc12)C(=O)c1ccccc1 | 2.5 | -5.9 | -12.8 | 9.4* | -22.4 | 0.2 | 1.2
COc1ccccc1N(Cc1cc(=O)[nH]c2ccccc12)C(=O)c1ccccc1 | -0.3 | -1.0 | -3.8 | 9.8* | -14.7 | -2.4 | 0.0
CCC(=O)Nc1cccc(NC(=S)NC(=O)c2cccs2)c1 | 0.8 | 2.8 | -37.4 | 11.1* | -28.4 | 4.5 | 9.4*
Cn1sccc1=O | 2.1 | -4.9 | 15.4 | 9.4* | 1.8 | 16.6* | 2.1
CN(Cc1ccccc1)C(=O)OCc1cn(Cc2ccc(F)cc2)nn1 | . | . | -18.7 | 2.1 | . | . | .
CCOC(=O)c1csc(Nc2nc3ccc(F)cc3s2)n1 | 3.6 | -7.3 | -3.0 | 11.2* | 11.3 | -15.1 | 20.5*
Cc1cc(C)c2nc(-n3nc(C)cc3N)cc(C)c2c1 | -3.5 | 2.0 | -23.9 | 10.4* | -92.2 | 8.2* | 6.2*
COc1ccc(NC(=O)N(C)[C@H]2C[C@H]3c4[nH]c5c(-c6ccccc6)cccc5c4CCN3C(=O)[C@H]2[C@H](C)O)cc1 | . | -7.4 | 13.5 | 0.1 | . | . | .
COc1cccc(Cn2cc(COC(=O)N3CCCC3)nn2)c1 | . | . | -6.0 | -5.7 | . | . | .
Clc1ccccc1C1CC(c2ccccc2)=Nc2ccccc2N1 (stereo not drawn) | 0.6 | -10.6 | -29.4 | 0.9 | -155.8 | . | .
CCN(CC)CCOc1nc(C)nc2c1oc1ccccc12 | -0.9 | -2.1 | -7.4 | 8.5* | -23.4 | 2.1 | 1.1
CCOC(=O)N1CCN(C(=O)C[C@@H]2C(=O)N(Cc3ccc(OC)cc3)C3=CCN(C(=O)OC(C)(C)C)C[C@]32C(=O)OCC)CC1 | . | . | -3.4 | 1.1 | . | . | .
FC(F)(F)c1ccc2c(c1)C1C=CCC1C(c1ccncc1)N2 (stereo not drawn) | . | -2.1 | 6.6 | -1.6 | 1.5 | . | .
O=C(NC(=S)N1CCc2ccccc21)c1ccccc1 | -2.6 | -7.8 | -3.5 | 8.5* | -18.3 | 2.5 | 0.8
Cc1ccc(Nc2ncc3c(n2)CC(C)CC3=O)c(C)c1 (stereo not drawn) | 0.9 | 1.1 | -25.6 | 8.2* | -151.2 | 8.3* | 3.7
CCOC(=O)C1=C(N)OC(C)=C(C#N)C1c1ccco1 (stereo not drawn) | 2.7 | -9.6 | 3.4 | 9.0* | 3.5 | 1.5 | 1.1
c1ccc2c(c1)Oc1cccc3cccc-2c13 | 0.4 | -3.9 | 14.4 | 0.4 | -4.7 | . | .
Cc1noc(C)c1C(=O)NCc1ccccc1 | -1.9 | 0.4 | -0.1 | -0.2 | 3.0 | . | .
COC(=O)[C@]12C[C@H](CC(=O)N3CCN(C(=O)c4ccco4)CC3)C(=O)N(Cc3ccccc3)C1=C[C@H](COCc1ccccc1)O[C@@H]2C | . | . | 10.2 | 0.4 | . | . | .
Cc1cc(C(=O)NC2CCCCC2)c(C)n1-c1ccc(F)cc1 | 1.7 | 2.9 | -26.0 | 8.0* | -110.3 | 5.2 | 10.7*

Assay outcomes (PubChem)
